Experimental data: PMC9307089 (Journal of medicinal chemistry, 2021)
Like-named read-outs stand apart in the source and are kept apart here. Numbered stars: 1 amine (or outer) side, 2 acyl side, 3 side chain; on linkers, the order of the positions; unused ones are H or OH. Square brackets hold non-standard residues; d marks the D form. Peptide text beside a SMILES is read from it. X1 = N=C(N)NCCC[C@H](N[*:1])C(=O)c1nc2ccc(C(=O)[*:2])cc2s1

Legend:
HCC827 cells = assay: Pro-HGF-mediated wound healing; type: cell-based; conditions: HCC827, inhibitor 10 μM, 24 h
Outline: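 HCC827 monolayers were grown to confluence, serum-starved overnight and scratched. Cells were then pre-incubated 30 min with test compound (10 μM) and stimulated with HGF or pro-HGF for 24 h. Plates were stained with crystal violet and wound closure imaged; data average n=3.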

HGFA = biological target: T1, HGFA (Homo sapiens, UniProt Q04756); assay: Proteolytic processing of recombinant pro-HGF by HGFA; type: biochemical; conditions: pro-HGF 10 ng, HGFA 5 nM, one hour
T1 sequence (Q04756 373-655): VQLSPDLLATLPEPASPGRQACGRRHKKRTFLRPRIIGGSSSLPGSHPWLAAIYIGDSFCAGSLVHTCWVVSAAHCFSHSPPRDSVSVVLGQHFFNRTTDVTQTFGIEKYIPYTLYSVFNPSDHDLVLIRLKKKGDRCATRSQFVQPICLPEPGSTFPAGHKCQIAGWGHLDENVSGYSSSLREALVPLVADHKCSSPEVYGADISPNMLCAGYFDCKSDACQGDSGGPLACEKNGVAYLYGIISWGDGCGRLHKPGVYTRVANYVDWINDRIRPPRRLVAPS
Outline: (§1)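 Recombinant pro-HGF (10 ng) was incubated 1 h with matriptase (1 nM), hepsin (10 nM) or HGFA (5 nM), with or without test compound. Products were immunoblotted with a polyclonal antibody detecting pro-HGF and the alpha and beta chains of active HGF. Active HGF was run as positive control.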

matriptase = biological target: T2, matriptase (Homo sapiens, UniProt Q9Y5Y6); assay: Proteolytic processing of recombinant pro-HGF by matriptase; type: biochemical; conditions: pro-HGF 10 ng, matriptase 1 nM, one hour
T2 sequence (Q9Y5Y6 1-855): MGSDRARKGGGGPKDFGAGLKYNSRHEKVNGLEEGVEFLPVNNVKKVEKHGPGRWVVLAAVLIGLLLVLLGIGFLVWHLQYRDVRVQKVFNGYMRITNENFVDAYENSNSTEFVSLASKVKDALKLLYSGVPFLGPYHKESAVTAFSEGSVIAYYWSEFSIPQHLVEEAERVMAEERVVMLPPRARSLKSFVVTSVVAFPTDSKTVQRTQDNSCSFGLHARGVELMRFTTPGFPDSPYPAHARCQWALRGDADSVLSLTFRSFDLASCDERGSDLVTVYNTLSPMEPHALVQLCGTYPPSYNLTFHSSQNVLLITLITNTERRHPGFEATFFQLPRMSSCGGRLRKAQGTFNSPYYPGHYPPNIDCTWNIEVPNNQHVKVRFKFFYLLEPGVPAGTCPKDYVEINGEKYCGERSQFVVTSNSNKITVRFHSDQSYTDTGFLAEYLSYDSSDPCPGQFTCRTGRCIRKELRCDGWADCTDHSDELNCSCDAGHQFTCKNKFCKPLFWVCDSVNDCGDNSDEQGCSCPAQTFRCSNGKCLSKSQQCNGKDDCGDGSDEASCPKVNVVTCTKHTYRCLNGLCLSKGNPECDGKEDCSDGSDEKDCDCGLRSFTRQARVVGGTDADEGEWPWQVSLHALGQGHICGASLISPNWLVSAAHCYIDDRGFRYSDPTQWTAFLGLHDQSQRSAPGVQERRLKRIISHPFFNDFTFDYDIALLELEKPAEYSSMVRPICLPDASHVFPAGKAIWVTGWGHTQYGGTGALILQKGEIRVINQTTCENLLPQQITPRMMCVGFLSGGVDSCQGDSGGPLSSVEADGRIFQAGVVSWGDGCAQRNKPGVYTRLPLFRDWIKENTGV
Outline: as §1

EBC-1 lung cancer cells [1] = assay: Cell viability, pro-HGF-mediated resistance to MET inhibitor JNJ-38877605; type: cell-based; conditions: JNJ-38877605 25 nM, pro-HGF 100 ng/ml, inhibitor 1 μM, 48 h
Outline: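 EBC-1 cells pre-incubated 24 h with pro-HGF (100 ng/ml), with or without test compound (1μM), then treated with MET kinase inhibitor JNJ-38877605 (25nM). Viability read by CellTiterGlo after 48 hrs. Means±S.E.M., n=3. One-way ANOVA with Dunnett's multiple comparison test against JNJ plus pro-HGF treated cells.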

[2] = Mouse plasma protein binding; type: in vitro ADME
H596 lung cancer cells = assay: Pro-HGF-mediated growth of H596 cells in vitro; type: cell-based; conditions: pro-HGF 50 ng/ml; JNJ 500 nM, nafamostat […], ZFH7116 10 μM
HCC827 lung cancer cells = assay: Cell viability, pro-HGF-mediated resistance to gefitinib; type: cell-based; conditions: gefitinib 20 nM, pro-HGF 100 ng/ml, inhibitor 0.1-1 μM, 72 h
Outline: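 HCC827 cells (EGFR exon-19 E746–A750 deletion) were exposed to gefitinib (20 nM), with or without pro-HGF (100 ng/ml), and test compound (0.1–1 μM) as indicated. Viability was read by crystal violet staining after 72 h. Data are means ± S.E.M. of n=3–5, analysed by one-way ANOVA with Dunnett's test against cells given gefitinib plus pro-HGF.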

hepsin = hepsin (Homo sapiens, UniProt P05981); assay: Proteolytic processing of recombinant pro-HGF by hepsin; type: biochemical; conditions: pro-HGF 10 ng, hepsin 10 nM, one hour
Sequence of hepsin (P05981 whole entry): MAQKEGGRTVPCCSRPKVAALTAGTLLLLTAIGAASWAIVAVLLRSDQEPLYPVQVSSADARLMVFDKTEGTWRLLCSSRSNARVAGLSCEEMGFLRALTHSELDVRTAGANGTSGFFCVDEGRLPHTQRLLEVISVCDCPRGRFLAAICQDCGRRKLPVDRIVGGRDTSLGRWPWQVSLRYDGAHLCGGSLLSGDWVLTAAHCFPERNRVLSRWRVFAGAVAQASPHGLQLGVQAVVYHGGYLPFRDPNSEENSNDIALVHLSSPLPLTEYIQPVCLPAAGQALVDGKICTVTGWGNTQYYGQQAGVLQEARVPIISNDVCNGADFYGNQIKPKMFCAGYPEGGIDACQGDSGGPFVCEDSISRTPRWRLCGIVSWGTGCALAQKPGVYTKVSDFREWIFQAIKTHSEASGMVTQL
Outline: as §1

[3] = Mouse pharmacokinetics, IP dosing; conditions: for duration of compound exposure (detectable compound) in plasma: monitored for 24 h
[4] = Tolerability in mice, daily IP for 7 days; type: in vivo
thrombin = thrombin (Homo sapiens, UniProt P00734); assay: Chromogenic kinetic enzyme assay, thrombin; type: biochemical
EBC-1 lung cancer cells [5] = conditions: previous finding; cited from earlier work
[6] = In vitro stability in mouse plasma; type: in vitro ADME
[7] = In vitro stability in human plasma; type: in vitro ADME
[8] = biological target: T3, recombinant serine protease domain of HGFA (Homo sapiens, UniProt Q04756); assay: Fluorescent kinetic enzyme inhibition assay, HGFA; type: biochemical
T3 sequence (Q04756 408-646 limits assumed): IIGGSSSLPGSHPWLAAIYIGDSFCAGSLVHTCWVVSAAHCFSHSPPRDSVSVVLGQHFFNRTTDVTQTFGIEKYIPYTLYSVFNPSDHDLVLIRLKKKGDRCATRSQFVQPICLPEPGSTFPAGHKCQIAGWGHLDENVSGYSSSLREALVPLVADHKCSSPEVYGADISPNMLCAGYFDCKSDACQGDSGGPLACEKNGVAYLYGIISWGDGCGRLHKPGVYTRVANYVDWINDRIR

[9] = read-out: Thrombin IC50, chromogenic substrate S2238

CC(=O)N[C@@H](CO)C(=O)N[C@@H](CCCCN)C(=O)N[C@@H](CC(C)C)C(=O)N[C@@H](CCCNC(=N)N)C(=O)c1nc2ccc(C(=O)N[C@H](C(N)=O)C(C)C)cc2s1 [Compound 31] (Ac-SKL[X1]V-NH2)
pro-HGF-mediated wound closure (HCC827 cells): significantly inhibited | inhibition of pro-HGF activation by HGFA (HGFA): potently inhibited | inhibition of pro-HGF activation by matriptase (matriptase): potently inhibited | pro-survival activity of pro-HGF in JNJ-38877605-treated EBC-1 cells (EBC-1 lung cancer cells [1]): blocked the pro-survival activity of pro-HGF | Mouse PPB (% free) [2]: 16.7 % free | pro-HGF-mediated growth of H596 cells (H596 lung cancer cells): blocked the growth-promoting activity of pro-HGF | pro-survival effect of pro-HGF in gefitinib-treated HCC827 cells (HCC827 lung cancer cells): blocked the pro-survival effects of pro-HGF | inhibition of pro-HGF activation by hepsin (hepsin): potently inhibited

CC(=O)N[C@H]1CCCCNC(=O)C[C@@H](C(=O)N[C@@H](CCCNC(=N)N)C(=O)c2nc3ccccc3s2)NC(=O)[C@H](CC(C)C)NC1=O [Compound 15, Ac-cyclo(KLD)-R-ketobenzothiazole]
Mouse PPB (% free) [2]: 85.3 % free

CC(=O)N[C@H]1CC(=O)NCCCC[C@@H](C(=O)N[C@@H](CCCNC(=N)N)C(=O)c2nc3ccccc3s2)NC(=O)[C@H](Cc2ccccc2)NC1=O [Compound 29, Ac-cyclo(DFK)-R- ketobenzothiazole]
AUC in mice (in words) ([3]; IP 20 mg/kg): comparable to 18

CC(=O)N[C@H]1CC(=O)NCCCC[C@@H](C(=O)N[C@@H](CCCNC(=N)N)C(=O)c2nc3ccccc3s2)NC(=O)[C@H](CC(C)C)NC1=O [Compound 18, Ac-cyclo(DLK)-R- ketobenzothiazole]
pro-HGF-mediated wound closure (HCC827 cells): significantly inhibited | inhibition of pro-HGF activation by HGFA (HGFA): did not inhibit | inhibition of pro-HGF activation by matriptase (matriptase): potently inhibited | pro-survival activity of pro-HGF in JNJ-38877605-treated EBC-1 cells (EBC-1 lung cancer cells [1]): blocked the pro-survival activity of pro-HGF | Mouse PPB (% free) [2]: 28.6 % free | tolerated dose [4]: up to 20 mg/kg | inhibition of pro-HGF activation by hepsin (hepsin): potently inhibited | AUC in mice (in words) ([3]; IP 20 mg/kg): high | duration of compound exposure above IC50s ([3]; IP 20 mg/kg): 24 h | duration of compound exposure (detectable compound) in plasma ([3]; IP 20 mg/kg): > 24 h

CC(=O)N[C@H]1CCCCNC(=O)CC[C@@H](C(=O)N[C@@H](CCCNC(=N)N)C(=O)c2nc3ccccc3s2)NC(=O)[C@H](CC(C)C)NC1=O [Compound 16, Ac-cyclo(KLE)-R-ketobenzothiazole]
Mouse PPB (% free) [2]: 18.4 % free | duration of compound exposure (detectable compound) in plasma ([3]; IP 20 mg/kg): ≤ 8 h

CC(=O)N[C@H]1CC(=O)NCCCC[C@@H](C(=O)N[C@@H](CCCNC(=N)N)C(=O)c2nc3ccccc3s2)NC(=O)[C@H](CC(N)=O)NC1=O [Compound 25, Ac-cyclo(DNK)-R- ketobenzothiazole]
IC50 (thrombin; [9]): > 20 µM

CC(=O)N[C@H]1CCCCNC(=O)CC[C@@H](C(=O)N[C@@H](CCCNC(=N)N)C(=O)c2nc3ccccc3s2)NC(=O)[C@H](CCCNC(=N)N)NC1=O [Compound 17, Ac-cyclo(KRE)-R- ketobenzothiazole]
Mouse PPB (% free) [2]: 25.9 % free

CC(=O)N[C@H]1CC(=O)NCCCC[C@@H](C(=O)N[C@@H](CCCNC(=N)N)C(=O)c2nc3ccccc3s2)NC(=O)[C@H](C)NC1=O [Compound 23, Ac-cyclo(DAK)-R- ketobenzothiazole]
IC50 (thrombin; [9]): > 20 µM

CC(=O)N[C@H]1CC(=O)NCCCC[C@@H](C(=O)N[C@@H](CCCNC(=N)N)C(=O)c2nc3ccccc3s2)NC(=O)[C@H]([C@@H](C)O)NC1=O [Compound 27, Ac-cyclo(DTK)-R- ketobenzothiazole]
IC50 (thrombin; [9]): > 20 µM

CC(=O)N[C@H]1CC(=O)NCCCC[C@@H](C(=O)N[C@@H](CCCNC(=N)N)C(=O)c2nc3ccccc3s2)NC(=O)[C@H](CCC(N)=O)NC1=O [Compound 26, Ac-cyclo(DQK)-R- ketobenzothiazole]
IC50 (thrombin; [9]): > 20 µM

CC(=O)N[C@H]1CC(=O)NCCCC[C@@H](C(=O)N[C@@H](CCCNC(=N)N)C(=O)c2nc3ccccc3s2)NC(=O)[C@H](Cc2ccc(O)cc2)NC1=O [Compound 30, Ac-cyclo(DYK)-R- ketobenzothiazole]
IC50 (thrombin; [9]): > 20 µM

CC1CN(CC2CCN(Cc3ccccc3)CC2)C(=O)N(c2cccc(C(=N)N)c2)C1.O=C(O)C(F)(F)F (stereo not shown) [SRI31215]
HGF-mediated survival of MET-amplified cancer cells upon MET inhibition (EBC-1 lung cancer cells [5]): inhibited

N=C(N)Nc1ccc(C(=O)Oc2ccc3cc(C(=N)N)ccc3c2)cc1 [Nafamostat]
pro-HGF-mediated growth of H596 cells (H596 lung cancer cells): inhibited the pro-HGF-mediated growth of H596 cells

CC(=O)N[C@H]1CC(=O)NCCCC[C@@H](C(=O)N[C@@H](CCCNC(=N)N)C(=O)c2nc3ccccc3s2)NC(=O)[C@H](C(C)C)NC1=O [Compound 24, Ac-cyclo(DVK)-R- ketobenzothiazole]
IC50 (thrombin; [9]): > 20 µM

Cn1cc(-c2ccc3nnc(C(F)(F)c4ccc5ncccc5c4)n3n2)cn1 [JNJ-38877605]
pro-HGF-mediated growth of H596 cells (H596 lung cancer cells): inhibited the pro-HGF-mediated growth of H596 cells

CC(=O)N[C@H]1CCC(=O)NCCCC[C@@H](C(=O)N[C@@H](CCCNC(=N)N)C(=O)c2nc3ccccc3s2)NC(=O)[C@H](CC(C)C)NC1=O [Compound 19, Ac-cyclo(ELK)-R- ketobenzothiazole]
IC50 (thrombin): > 20 µM | half-life [6]: 2.62 h | Mouse PPB (% free) [2]: 6.0 % free | half-life [7]: > 4.82 h | IC50 [8]: > 20 µM | duration of compound exposure (detectable compound) in plasma ([3]; IP 20 mg/kg): ≤ 8 h | half-life ([3]; mouse, plasma, ip, 20 mg/kg): < 0.5 h

CC(=O)N[C@H]1CC(=O)NCCCC[C@@H](C(=O)N[C@@H](CCCNC(=N)N)C(=O)c2nc3ccccc3s2)NC(=O)CNC1=O [Compound 22, Ac-cyclo(DGK)-R- ketobenzothiazole]
IC50 (thrombin; [9]): > 20 µM
